Laboratory results published in the M2OR odorant receptor database.
Positions count from the first letter of the chain named.

Legend:
Details in all cases: stereoisomer not certain
OR52N4 (Homo sapiens) = molecular target: T1, OR52N4 (Homo sapiens) (UniProt Q8NGI2)
T1 sequence (whole entry): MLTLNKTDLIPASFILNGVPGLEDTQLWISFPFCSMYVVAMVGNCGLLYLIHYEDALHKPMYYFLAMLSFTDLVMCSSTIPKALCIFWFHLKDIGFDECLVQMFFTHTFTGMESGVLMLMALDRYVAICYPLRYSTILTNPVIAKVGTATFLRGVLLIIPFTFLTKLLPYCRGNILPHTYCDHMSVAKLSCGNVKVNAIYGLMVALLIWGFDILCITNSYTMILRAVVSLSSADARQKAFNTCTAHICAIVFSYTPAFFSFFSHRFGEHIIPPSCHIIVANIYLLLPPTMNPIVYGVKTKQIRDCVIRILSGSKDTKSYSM
Summary of the method: (§1)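 Transient luciferase assays in mammalian cell lines were common, though methods varied by source. The values come from published papers and their supplementary material, with extra details from the original authors when needed. Responsive refers to a measured signal the original authors judged statistically different from baseline, and non-responsive (inactive) to the remainder.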

OR52N5 (Homo sapiens) = molecular target: T2, OR52N5 (Homo sapiens) (UniProt Q8NH56)
T2 sequence (whole entry): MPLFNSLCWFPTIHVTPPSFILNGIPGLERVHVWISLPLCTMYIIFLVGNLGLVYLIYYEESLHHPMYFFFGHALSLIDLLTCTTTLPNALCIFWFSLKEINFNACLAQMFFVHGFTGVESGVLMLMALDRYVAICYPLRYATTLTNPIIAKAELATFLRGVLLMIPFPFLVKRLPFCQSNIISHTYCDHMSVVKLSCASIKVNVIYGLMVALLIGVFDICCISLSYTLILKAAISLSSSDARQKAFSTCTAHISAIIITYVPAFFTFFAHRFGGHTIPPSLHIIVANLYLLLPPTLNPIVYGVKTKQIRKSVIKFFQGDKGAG
Summary of the method: as §1

OR52R1 (Homo sapiens) = molecular target: T3, OR52R1 (Homo sapiens) (UniProt Q8NGF1)
T3 sequence (whole entry): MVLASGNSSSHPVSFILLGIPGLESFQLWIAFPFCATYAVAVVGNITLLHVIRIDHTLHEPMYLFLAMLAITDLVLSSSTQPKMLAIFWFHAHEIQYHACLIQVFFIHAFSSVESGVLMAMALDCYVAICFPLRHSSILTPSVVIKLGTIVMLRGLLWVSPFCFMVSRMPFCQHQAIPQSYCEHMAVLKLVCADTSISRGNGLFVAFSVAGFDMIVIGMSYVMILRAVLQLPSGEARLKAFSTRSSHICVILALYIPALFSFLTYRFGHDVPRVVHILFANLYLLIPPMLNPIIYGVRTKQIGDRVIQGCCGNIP
Summary of the method: as §1

OR52W1 (Homo sapiens) = molecular target: T4, OR52W1 (Homo sapiens) (UniProt Q6IF63)
T4 sequence (whole entry): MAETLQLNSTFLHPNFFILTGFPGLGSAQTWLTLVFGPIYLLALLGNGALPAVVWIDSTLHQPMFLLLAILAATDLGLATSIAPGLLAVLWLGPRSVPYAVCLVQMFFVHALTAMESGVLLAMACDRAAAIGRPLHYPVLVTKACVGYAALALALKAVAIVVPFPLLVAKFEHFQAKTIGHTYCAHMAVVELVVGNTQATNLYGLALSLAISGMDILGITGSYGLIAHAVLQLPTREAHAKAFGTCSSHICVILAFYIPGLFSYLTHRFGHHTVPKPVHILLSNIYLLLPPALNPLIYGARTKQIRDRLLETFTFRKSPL
Summary of the method: as §1

OR56A1 (Homo sapiens) = molecular target: T5, OR56A1 (Homo sapiens) (UniProt Q8NGH5)
T5 sequence (whole entry): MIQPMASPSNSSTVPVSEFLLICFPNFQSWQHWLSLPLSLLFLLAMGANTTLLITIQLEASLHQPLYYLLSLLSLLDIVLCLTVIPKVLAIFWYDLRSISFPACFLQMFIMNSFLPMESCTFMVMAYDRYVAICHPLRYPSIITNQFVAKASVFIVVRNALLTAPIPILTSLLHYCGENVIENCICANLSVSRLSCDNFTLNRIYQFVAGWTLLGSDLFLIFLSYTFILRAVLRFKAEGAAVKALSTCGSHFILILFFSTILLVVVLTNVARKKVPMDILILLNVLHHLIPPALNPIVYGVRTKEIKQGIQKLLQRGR
Summary of the method: as §1

OR56A3 (Homo sapiens) = molecular target: T6, OR56A3 (Homo sapiens) (UniProt Q8NH54)
T6 sequence (whole entry): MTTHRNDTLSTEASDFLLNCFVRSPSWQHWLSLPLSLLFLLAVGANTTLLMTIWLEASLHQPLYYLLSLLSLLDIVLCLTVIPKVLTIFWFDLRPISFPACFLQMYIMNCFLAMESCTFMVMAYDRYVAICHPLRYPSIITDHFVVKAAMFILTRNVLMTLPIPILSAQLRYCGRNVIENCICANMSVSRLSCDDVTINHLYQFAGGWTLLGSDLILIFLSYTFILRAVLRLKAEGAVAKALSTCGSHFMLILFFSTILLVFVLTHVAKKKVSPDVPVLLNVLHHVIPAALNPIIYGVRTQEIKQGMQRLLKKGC
Summary of the method: as §1

OR56A4 (Homo sapiens) = molecular target: T7, OR56A4 (Homo sapiens) (UniProt Q8NGH8)
T7 sequence (whole entry): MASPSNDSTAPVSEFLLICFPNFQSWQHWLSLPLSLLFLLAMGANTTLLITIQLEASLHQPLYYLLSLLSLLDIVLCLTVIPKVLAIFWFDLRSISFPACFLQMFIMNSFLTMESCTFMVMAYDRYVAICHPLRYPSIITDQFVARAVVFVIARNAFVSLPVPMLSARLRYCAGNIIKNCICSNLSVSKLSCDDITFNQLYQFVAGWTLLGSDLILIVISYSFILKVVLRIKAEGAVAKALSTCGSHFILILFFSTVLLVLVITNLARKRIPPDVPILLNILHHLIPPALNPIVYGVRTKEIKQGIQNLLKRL
Summary of the method: as §1

OR56B1 (Homo sapiens) = molecular target: T8, OR56B1 (Homo sapiens) (UniProt Q8NGI3)
T8 sequence (whole entry): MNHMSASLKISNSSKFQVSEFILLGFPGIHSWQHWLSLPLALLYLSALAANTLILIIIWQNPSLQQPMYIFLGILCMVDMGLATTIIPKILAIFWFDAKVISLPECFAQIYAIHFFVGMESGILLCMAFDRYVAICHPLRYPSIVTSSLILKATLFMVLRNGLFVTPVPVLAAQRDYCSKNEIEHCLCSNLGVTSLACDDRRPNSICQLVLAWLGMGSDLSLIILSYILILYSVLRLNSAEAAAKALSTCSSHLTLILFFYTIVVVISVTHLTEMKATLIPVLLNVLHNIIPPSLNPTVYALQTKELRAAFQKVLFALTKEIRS
Summary of the method: as §1

OR56B4 (Homo sapiens) = molecular target: T9, OR56B4 (Homo sapiens) (UniProt Q8NH76)
T9 sequence (whole entry): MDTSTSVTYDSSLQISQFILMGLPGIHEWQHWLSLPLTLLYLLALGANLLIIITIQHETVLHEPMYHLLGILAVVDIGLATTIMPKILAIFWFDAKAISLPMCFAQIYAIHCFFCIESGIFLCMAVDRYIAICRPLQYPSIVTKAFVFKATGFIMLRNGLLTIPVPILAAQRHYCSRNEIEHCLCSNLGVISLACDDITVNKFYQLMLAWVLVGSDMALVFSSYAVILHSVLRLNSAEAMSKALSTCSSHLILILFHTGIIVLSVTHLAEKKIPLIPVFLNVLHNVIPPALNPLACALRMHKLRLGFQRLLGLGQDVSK
Summary of the method: as §1

OR5AC2 (Homo sapiens) = molecular target: T10, OR5AC2 (Homo sapiens) (UniProt Q9NZP5)
T10 sequence (whole entry): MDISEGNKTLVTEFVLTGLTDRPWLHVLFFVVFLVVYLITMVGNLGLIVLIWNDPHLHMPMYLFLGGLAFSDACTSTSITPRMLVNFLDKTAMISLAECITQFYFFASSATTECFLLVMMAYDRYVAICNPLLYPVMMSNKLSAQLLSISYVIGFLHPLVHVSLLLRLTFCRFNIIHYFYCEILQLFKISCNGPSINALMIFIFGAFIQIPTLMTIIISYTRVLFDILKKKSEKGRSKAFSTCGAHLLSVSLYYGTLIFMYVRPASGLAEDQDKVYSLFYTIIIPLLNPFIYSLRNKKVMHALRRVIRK
Summary of the method: as §1

OR56A5 (Homo sapiens) = molecular target: T11, OR56A5 (Homo sapiens) (UniProt P0C7T3)
T11 sequence (whole entry): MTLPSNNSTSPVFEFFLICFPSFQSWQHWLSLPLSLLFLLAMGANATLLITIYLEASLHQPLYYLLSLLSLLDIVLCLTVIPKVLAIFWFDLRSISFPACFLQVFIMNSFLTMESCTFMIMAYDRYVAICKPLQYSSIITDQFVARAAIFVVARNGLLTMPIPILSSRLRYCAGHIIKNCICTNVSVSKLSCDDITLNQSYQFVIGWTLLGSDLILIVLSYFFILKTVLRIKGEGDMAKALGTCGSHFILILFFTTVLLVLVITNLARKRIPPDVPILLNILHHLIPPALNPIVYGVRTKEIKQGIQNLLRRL
Summary of the method: as §1

OR5A1 (Homo sapiens) = molecular target: T12, OR5A1 (Homo sapiens) (UniProt Q8NGJ0)
T12 sequence (whole entry): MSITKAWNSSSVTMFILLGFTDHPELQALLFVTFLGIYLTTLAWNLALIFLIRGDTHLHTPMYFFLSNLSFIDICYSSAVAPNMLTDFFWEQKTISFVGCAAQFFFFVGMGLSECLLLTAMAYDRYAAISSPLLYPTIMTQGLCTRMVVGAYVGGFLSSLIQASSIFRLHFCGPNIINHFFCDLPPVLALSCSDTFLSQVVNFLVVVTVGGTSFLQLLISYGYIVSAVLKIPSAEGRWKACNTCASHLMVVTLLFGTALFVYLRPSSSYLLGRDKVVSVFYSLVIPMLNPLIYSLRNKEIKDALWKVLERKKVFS
Summary of the method: as §1

OR5A1 D183N = tested on: T13, OR5A1 D183N
T13 sequence (whole entry): T12 sequence (whole entry) with D183N
Summary of the method: as §1

OR5A2 (Homo sapiens) = molecular target: T14, OR5A2 (Homo sapiens) (UniProt Q8NGI9)
T14 sequence (whole entry): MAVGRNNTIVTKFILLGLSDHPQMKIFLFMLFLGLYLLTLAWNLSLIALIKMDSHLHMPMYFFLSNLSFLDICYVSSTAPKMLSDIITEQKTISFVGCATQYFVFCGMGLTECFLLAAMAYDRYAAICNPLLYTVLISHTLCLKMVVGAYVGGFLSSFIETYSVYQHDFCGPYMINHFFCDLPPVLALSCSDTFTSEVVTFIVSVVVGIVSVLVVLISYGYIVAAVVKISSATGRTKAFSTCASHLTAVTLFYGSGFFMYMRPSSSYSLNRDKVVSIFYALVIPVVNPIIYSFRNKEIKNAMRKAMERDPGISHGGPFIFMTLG
Summary of the method: as §1

OR5AK2 (Homo sapiens) = molecular target: T15, OR5AK2 (Homo sapiens) (UniProt Q8NH90)
T15 sequence (whole entry): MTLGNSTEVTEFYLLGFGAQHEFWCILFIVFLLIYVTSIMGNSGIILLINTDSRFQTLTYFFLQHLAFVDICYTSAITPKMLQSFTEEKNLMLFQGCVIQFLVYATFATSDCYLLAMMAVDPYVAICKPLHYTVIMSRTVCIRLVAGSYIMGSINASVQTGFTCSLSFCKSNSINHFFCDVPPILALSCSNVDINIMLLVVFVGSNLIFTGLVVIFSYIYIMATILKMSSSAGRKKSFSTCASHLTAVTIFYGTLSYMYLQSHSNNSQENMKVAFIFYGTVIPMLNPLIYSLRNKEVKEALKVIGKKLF
Summary of the method: as §1

OR5AN1 (Homo sapiens) = molecular target: T16, OR5AN1 (Homo sapiens) (UniProt Q8NGI8)
T16 sequence (whole entry): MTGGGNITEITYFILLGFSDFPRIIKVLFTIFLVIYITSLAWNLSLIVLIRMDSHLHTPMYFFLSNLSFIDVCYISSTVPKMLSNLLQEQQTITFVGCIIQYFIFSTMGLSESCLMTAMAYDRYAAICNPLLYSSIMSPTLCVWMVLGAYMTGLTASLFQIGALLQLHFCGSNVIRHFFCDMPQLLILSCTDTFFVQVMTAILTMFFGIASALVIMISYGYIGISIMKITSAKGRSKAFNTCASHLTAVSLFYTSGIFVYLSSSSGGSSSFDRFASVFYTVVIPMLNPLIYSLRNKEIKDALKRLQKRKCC
Summary of the method: as §1

OR5AP2 (Homo sapiens) = molecular target: T17, OR5AP2 (Homo sapiens) (UniProt Q8NGF4)
T17 sequence (whole entry): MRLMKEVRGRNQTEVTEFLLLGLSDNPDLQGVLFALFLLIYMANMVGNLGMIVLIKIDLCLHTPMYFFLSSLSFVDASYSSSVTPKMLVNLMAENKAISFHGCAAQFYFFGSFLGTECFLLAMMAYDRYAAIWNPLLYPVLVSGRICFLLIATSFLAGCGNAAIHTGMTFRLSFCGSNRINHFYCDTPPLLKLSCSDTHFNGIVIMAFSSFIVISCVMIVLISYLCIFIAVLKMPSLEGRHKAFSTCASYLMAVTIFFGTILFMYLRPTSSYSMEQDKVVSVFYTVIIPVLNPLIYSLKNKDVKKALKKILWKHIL
Summary of the method: as §1

Measured: odorant receptor agonist call

CCCCCC1CCCC(=O)O1 (stereo unspecified)
inactive: OR52N4 (Homo sapiens) | OR52W1 (Homo sapiens) | OR56A1 (Homo sapiens) | OR56A3 (Homo sapiens) | OR56A4 (Homo sapiens) | OR56B1 (Homo sapiens)
active: OR52N5 (Homo sapiens) | OR52R1 (Homo sapiens) | OR56B4 (Homo sapiens)

CC(C)=CCCC(C)=CCO
inactive: OR5AC2 (Homo sapiens)

CC1=C(O)C(=O)C(C)O1 (stereo unspecified)
not listed: OR56A4 (Homo sapiens)
inactive: all other assays above

CCC1OC(=O)C(O)=C1C (stereo unspecified)
not listed: OR56A4 (Homo sapiens)
inactive: all other assays above

C=CCOC(=O)COCCC(C)C
inactive: OR5AC2 (Homo sapiens)

CC1=NC(C)C(C)S1 (stereo unspecified)
not listed: OR56A4 (Homo sapiens)
inactive: all other assays above

C=CC(C)(CCC=C(C)C)OC(C)=O (stereo unspecified)
inactive: OR5AC2 (Homo sapiens)

CC(C)(C)C1CCCCC1OCCCCO (stereo unspecified)
inactive: OR5AC2 (Homo sapiens)
